According to ChEMBL document CHEMBL4689842, “EUbOPEN Chemogenomics Library wave 1” (2021):

System: HEK-293T
Assay: Multiplex assay against HEK293T;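 as to Population Tubulin-Different-Phenotype (%): share of the cells with healthy nuclei that show this phenotype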
Assay type: toxicity, cell-based
Settings: human
Procedure, shortened: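 Hoechst33342, BioTracker Green Microtubule Cytoskeleton Dye, MitoTracker Red and Annexin V Alexa Fluor 680 were added to live cells at seeding, and imaging on a CQ1 microscope at 37°C and 5% CO2 followed compound addition. Gating by CellPathfinder machine learning separated cells into Hoechst high-intensity objects or normal cells, then normal cells into healthy, pyknosed or fragmented nuclei, then pyknosed cells into mitotic or apoptotic. Per cents of healthy-nucleus cells are reported for the tubulin, mitochondrial-mass and membrane-permeability phenotypes.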

[1] = 12 h, 0 µM, compound concentration 0 uM, replicate 1
[2] = 12 h, 0 µM, compound concentration 0 uM, replicate 2
[3] = 12 h, 1 µM, compound concentration 1 uM, replicate 1
[4] = 12 h, 1 µM, compound concentration 1 uM, replicate 2
[5] = 24 h, 0 µM, compound concentration 0 uM, replicate 1
[6] = 24 h, 0 µM, compound concentration 0 uM, replicate 2
[7] = 24 h, 1 µM, compound concentration 1 uM, replicate 1
[8] = 24 h, 1 µM, compound concentration 1 uM, replicate 2
[9] = 12 h, 10 µM, compound concentration 10 uM, replicate 1
[10] = 12 h, 10 µM, compound concentration 10 uM, replicate 2
[11] = 24 h, 10 µM, compound concentration 10 uM, replicate 1
[12] = 24 h, 10 µM, compound concentration 10 uM, replicate 2

Compound: CCNc1cc(N[C@H]2CC[C@H](O)CC2)nc(Nc2ccc3c(ccn3Cc3ccccc3)c2)n1
- Population Apoptotic (%) [1]: 42%
- Population Fragmented Nuclei (%) [1]: 21%
- Population Healthy Nuclei (%) [1]: 10%
- Population Hoechst High Intensity Objects (%) [1]: 21%
- Population Membrane Permeable-Phenotype (%) [1]: 16%
- Population Mitochondria Different-Phenotype (%) [1]: 41%
- Population Mitotic Cells (%) [1]: 57%
- Population Normal (%) [1]: 78%
- Population Pyknosed Nuclei (%) [1]: 67%
- Population Tubulin-Different-Phenotype (%) [1]: 50%
- Total Cell Count [1]: 667
- Population Apoptotic (%) [2]: 29%
- Population Fragmented Nuclei (%) [2]: 3%
- Population Healthy Nuclei (%) [2]: 38%
- Population Hoechst High Intensity Objects (%) [2]: 6%
- Population Membrane Permeable-Phenotype (%) [2]: 1%
- Population Mitochondria Different-Phenotype (%) [2]: 83%
- Population Mitotic Cells (%) [2]: 70%
- Population Normal (%) [2]: 93%
- Population Pyknosed Nuclei (%) [2]: 58%
- Population Tubulin-Different-Phenotype (%) [2]: 97%
- Total Cell Count [2]: 1155
- Population Apoptotic (%) [3]: 23%
- Population Fragmented Nuclei (%) [3]: 12%
- Population Healthy Nuclei (%) [3]: 54%
- Population Hoechst High Intensity Objects (%) [3]: 10%
- Population Mitochondria Different-Phenotype (%) [3]: 27%
- Population Mitotic Cells (%) [3]: 76%
- Population Normal (%) [3]: 89%
- Population Pyknosed Nuclei (%) [3]: 32%
- Population Tubulin-Different-Phenotype (%) [3]: 46%
- Total Cell Count [3]: 618
- Population Apoptotic (%) [4]: 7%
- Population Fragmented Nuclei (%) [4]: 3%
- Population Healthy Nuclei (%) [4]: 85%
- Population Hoechst High Intensity Objects (%) [4]: 2%
- Population Membrane Permeable-Phenotype (%) [4]: 10%
- Population Mitochondria Different-Phenotype (%) [4]: 33%
- Population Mitotic Cells (%) [4]: 92%
- Population Normal (%) [4]: 97%
- Population Pyknosed Nuclei (%) [4]: 11%
- Population Tubulin-Different-Phenotype (%) [4]: 80%
- Total Cell Count [4]: 1484
- Population Apoptotic (%) [5]: 59%
- Population Fragmented Nuclei (%) [5]: 26%
- Population Healthy Nuclei (%) [5]: 10%
- Population Hoechst High Intensity Objects (%) [5]: 19%
- Population Membrane Permeable-Phenotype (%) [5]: 5%
- Population Mitochondria Different-Phenotype (%) [5]: 51%
- Population Mitotic Cells (%) [5]: 40%
- Population Normal (%) [5]: 80%
- Population Pyknosed Nuclei (%) [5]: 63%
- Population Tubulin-Different-Phenotype (%) [5]: 53%
- Total Cell Count [5]: 694
- Population Apoptotic (%) [6]: 37%
- Population Fragmented Nuclei (%) [6]: 2%
- Population Healthy Nuclei (%) [6]: 30%
- Population Hoechst High Intensity Objects (%) [6]: 8%
- Population Membrane Permeable-Phenotype (%) [6]: 2%
- Population Mitochondria Different-Phenotype (%) [6]: 91%
- Population Mitotic Cells (%) [6]: 62%
- Population Normal (%) [6]: 91%
- Population Pyknosed Nuclei (%) [6]: 66%
- Population Tubulin-Different-Phenotype (%) [6]: 96%
- Total Cell Count [6]: 1176
- Population Apoptotic (%) [7]: 20%
- Population Fragmented Nuclei (%) [7]: 9%
- Population Healthy Nuclei (%) [7]: 76%
- Population Hoechst High Intensity Objects (%) [7]: 7%
- Population Membrane Permeable-Phenotype (%) [7]: 8%
- Population Mitochondria Different-Phenotype (%) [7]: 18%
- Population Mitotic Cells (%) [7]: 79%
- Population Normal (%) [7]: 92%
- Population Pyknosed Nuclei (%) [7]: 13%
- Population Tubulin-Different-Phenotype (%) [7]: 54%
- Total Cell Count [7]: 703
- Population Apoptotic (%) [8]: 9%
- Population Fragmented Nuclei (%) [8]: 11%
- Population Healthy Nuclei (%) [8]: 83%
- Population Hoechst High Intensity Objects (%) [8]: 2%
- Population Membrane Permeable-Phenotype (%) [8]: 12%
- Population Mitochondria Different-Phenotype (%) [8]: 14%
- Population Mitotic Cells (%) [8]: 90%
- Population Normal (%) [8]: 97%
- Population Pyknosed Nuclei (%) [8]: 4%
- Population Tubulin-Different-Phenotype (%) [8]: 75%
- Total Cell Count [8]: 2335

Compound: COC(=N)c1nc2ccc3ncnc(Nc4ccc(OC)cc4F)c3c2s1
- Population Apoptotic (%) [3]: 15%
- Population Fragmented Nuclei (%) [3]: 16%
- Population Healthy Nuclei (%) [3]: 53%
- Population Hoechst High Intensity Objects (%) [3]: 21%
- Population Membrane Permeable-Phenotype (%) [3]: 3%
- Population Mitochondria Different-Phenotype (%) [3]: 12%
- Population Mitotic Cells (%) [3]: 84%
- Population Normal (%) [3]: 78%
- Population Pyknosed Nuclei (%) [3]: 29%
- Population Tubulin-Different-Phenotype (%) [3]: 5%
- Total Cell Count [3]: 546
- Population Apoptotic (%) [4]: 24%
- Population Fragmented Nuclei (%) [4]: 4%
- Population Healthy Nuclei (%) [4]: 87%
- Population Hoechst High Intensity Objects (%) [4]: 5%
- Population Membrane Permeable-Phenotype (%) [4]: 0%
- Population Mitochondria Different-Phenotype (%) [4]: 21%
- Population Mitotic Cells (%) [4]: 75%
- Population Normal (%) [4]: 94%
- Population Pyknosed Nuclei (%) [4]: 7%
- Population Tubulin-Different-Phenotype (%) [4]: 9%
- Total Cell Count [4]: 1072
- Population Apoptotic (%) [9]: 19%
- Population Fragmented Nuclei (%) [9]: 10%
- Population Healthy Nuclei (%) [9]: 66%
- Population Hoechst High Intensity Objects (%) [9]: 10%
- Population Mitochondria Different-Phenotype (%) [9]: 6%
- Population Mitotic Cells (%) [9]: 80%
- Population Normal (%) [9]: 89%
- Population Pyknosed Nuclei (%) [9]: 22%
- Population Tubulin-Different-Phenotype (%) [9]: 4%
- Total Cell Count [9]: 552
- Population Apoptotic (%) [10]: 4%
- Population Fragmented Nuclei (%) [10]: 6%
- Population Healthy Nuclei (%) [10]: 88%
- Population Hoechst High Intensity Objects (%) [10]: 3%
- Population Membrane Permeable-Phenotype (%) [10]: 2%
- Population Mitochondria Different-Phenotype (%) [10]: 8%
- Population Mitotic Cells (%) [10]: 95%
- Population Normal (%) [10]: 96%
- Population Pyknosed Nuclei (%) [10]: 5%
- Population Tubulin-Different-Phenotype (%) [10]: 6%
- Total Cell Count [10]: 1236
- Population Apoptotic (%) [7]: 19%
- Population Fragmented Nuclei (%) [7]: 14%
- Population Healthy Nuclei (%) [7]: 71%
- Population Hoechst High Intensity Objects (%) [7]: 11%
- Population Membrane Permeable-Phenotype (%) [7]: 3%
- Population Mitochondria Different-Phenotype (%) [7]: 7%
- Population Mitotic Cells (%) [7]: 80%
- Population Normal (%) [7]: 88%
- Population Pyknosed Nuclei (%) [7]: 13%
- Population Tubulin-Different-Phenotype (%) [7]: 12%
- Total Cell Count [7]: 573
- Population Apoptotic (%) [8]: 17%
- Population Healthy Nuclei (%) [8]: 82%
- Population Hoechst High Intensity Objects (%) [8]: 5%
- Population Mitochondria Different-Phenotype (%) [8]: 4%
- Population Mitotic Cells (%) [8]: 82%
- Population Normal (%) [8]: 94%
- Population Pyknosed Nuclei (%) [8]: 2%
- Population Tubulin-Different-Phenotype (%) [8]: 19%
- Total Cell Count [8]: 1668
- Population Apoptotic (%) [11]: 16%
- Population Fragmented Nuclei (%) [11]: 9%
- Population Healthy Nuclei (%) [11]: 82%
- Population Hoechst High Intensity Objects (%) [11]: 8%
- Population Membrane Permeable-Phenotype (%) [11]: 7%
- Population Mitochondria Different-Phenotype (%) [11]: 2%
- Population Mitotic Cells (%) [11]: 83%
- Population Normal (%) [11]: 91%
- Population Pyknosed Nuclei (%) [11]: 8%
- Population Tubulin-Different-Phenotype (%) [11]: 8%
- Total Cell Count [11]: 657
- Population Apoptotic (%) [12]: 4%
- Population Fragmented Nuclei (%) [12]: 20%
- Population Healthy Nuclei (%) [12]: 77%
- Population Hoechst High Intensity Objects (%) [12]: 3%
- Population Membrane Permeable-Phenotype (%) [12]: 4%
- Population Mitotic Cells (%) [12]: 95%
- Population Normal (%) [12]: 96%
- Population Pyknosed Nuclei (%) [12]: 2%
- Population Tubulin-Different-Phenotype (%) [12]: 5%
- Total Cell Count [12]: 2058
